# Calls of active or inactive are those of the source.
# Experiments:
# Rattus norvegicus [1] = assay: Increase in prolactin level in Wistar rat plasma at 5 mg/kg, ip after 1 hr relative to control; format: functional, organism-based; design: dose 5 mg/kg
# Procedure, shortened: (§1)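 Male Wistar rats (150–230 g; four/group) received drug ip in 1% lactic acid, with a vehicle control group. Orbital-vein blood was taken under light ether anesthesia before dosing and at 1 and 2 h, collected into EDTA on ice. Plasma was spun at 1600g for 20 min and frozen at -78 °C. Prolactin was measured by double-antibody rat prolactin RIA. Comparison was by t test against control and time 0.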
# Rattus norvegicus [2] = assay: Increase in prolactin level in Wistar rat plasma at 5 mg/kg, ip after 2 hrs relative to control; format: functional, organism-based; design: dose 5 mg/kg; procedure, shortened: as §1
# Rattus norvegicus [3] = assay: Toxicity assessed as induction of cataleptic extrapyramidal symptoms in Wistar rat at 5 mg/kg, ip after 2 hrs by wall descending test; format: organism-based; design: dose 5 mg/kg, route intraperitoneal; details: in vivo
# Procedure, shortened: (§2)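 Rats (six/group) were injected ip with 5 mg/kg or 7.5 mg/kg of the parent drugs, or equimolar esters, in 1% lactic acid. Wall descending test: the time for a rat hanging on the cage wall to move its hind legs to the floor was recorded, with a 120 s maximum. Rats were tested every 30 min up to 420 min post-dose.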
# Rattus norvegicus [4] = assay: Increase in prolactin level in Wistar rat plasma at 5 to 20 mg/kg, po after 90 to 180 mins relative to control; format: functional, organism-based
# Procedure, shortened: (§3)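 Five groups of male Wistar rats (4/group) were gavaged with 1% lactic acid vehicle, 5, 10 or 20 mg/kg, or equimolar 7, 14 or 28 mg/kg of the ester salt. Orbital-vein plasma was sampled under light ether at 0, 90 and 180 min and prolactin assayed by double-antibody RIA. Comparison was by t test against control and time 0.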
# Rattus norvegicus [5] = assay: Increase in prolactin level in Wistar rat plasma at 7 to 28 mg/kg, po after 90 to 180 mins relative to control; format: functional, organism-based; procedure, shortened: as §3
# Rattus norvegicus [6] = assay: Decrease in sedation in Wistar rat at 5 to 20 mg/kg, po; format: functional, organism-based
# Procedure, shortened: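 Male Wistar rats (150–230 g) were dosed by gavage. During catalepsy testing, sedation/alertness was recorded double-blind. The ip study used this scale: 0 active mobile; * calm and mobile; ** calm and immobile; *** ataxic and non-alert.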
# Rattus norvegicus [7] = assay: Reduction of cataleptic behavior in Wistar rat at 5 to 20 mg/kg, po by bar test; format: functional, organism-based
# Procedure, shortened: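 Rats were gavaged with 5, 10 or 20 mg/kg or equimolar doses, and catalepsy was scored 4 h post-dose; a time course was run at 5 and 10 mg/kg. Bar test: forelimbs rested on a 5.5 cm bar, and the time to descend to the surface was recorded. Rats were tested individually, hourly, with a 120 s cutoff.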
# Rattus norvegicus [8] = assay: Reduction of D-amphetamine-induced hyperactivity in Wistar rat assessed as reduction of wall-climbing at 2.5 mg/kg, po; format: functional, organism-based; design: dose 2.5 mg/kg
# Procedure, shortened: (§4)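 Male Wistar rats (six/group) were dosed po with 1% lactic acid vehicle (two groups), 2.5 mg/kg or equimolar test agent, or GABA at 1 mg/kg. After 90 min, all groups except one vehicle group received D-amphetamine (2.0 mg/kg ip). Rats were placed singly in barrels, and after 30 min head movements and wall-climbing attempts over 120 s were counted double-blind.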
# Rattus norvegicus [9] = assay: Reduction of D-amphetamine-induced hyperactivity in Wistar rat assessed as reduction of head movements at 2.5 mg/kg, po; format: functional, organism-based; design: dose 2.5 mg/kg; procedure, shortened: as §4
# Rattus norvegicus [10] = assay: Increase in prolactin level in Wistar rat plasma at 7.5 mg/kg, ip after 1 hr relative to control; format: functional, organism-based; design: dose 7.5 mg/kg
# Procedure, shortened: (§5)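 Male Wistar rats (150–230 g), four per group, dosed ip in 1% lactic acid vehicle. Blood taken from the orbital vein under light ether anesthesia before dosing and 1 and 2 h after. EDTA plasma was separated at 1600g for 20 min and frozen at -78 °C. Prolactin was measured by double-antibody rat prolactin RIA, compared with vehicle and time 0 (t test).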
# Rattus norvegicus [11] = assay: Increase in prolactin level in Wistar rat plasma at 7.5 mg/kg, ip after 2 hrs relative to control; format: functional, organism-based; design: dose 7.5 mg/kg; procedure, shortened: as §5
# Rattus norvegicus [12] = assay: Toxicity assessed as induction of cataleptic extrapyramidal symptoms in Wistar rat at 7.5 mg/kg, ip after 2 hrs by wall descending test; format: organism-based; design: dose 7.5 mg/kg, route intraperitoneal; details: in vivo
# Procedure, shortened: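 Male Wistar rats (150–230 g), six per group, dosed ip in 1% lactic acid. Wall descending test: time for a rat hanging on the cage wall to move its hind legs and reach the floor, capped at 120 s. Rats were tested individually, every 30 min up to 420 min. Sedation was scored double-blind at the same time points.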
# Rattus norvegicus [13] = assay: Inhibition of D-amphetamine-induced hyperactivity in Wistar rat at 2.5 mg/kg, po; format: functional, organism-based; design: dose 2.5 mg/kg; procedure, shortened: as §4
# Rattus norvegicus [14] = assay: Toxicity assessed as induction of cataleptic extrapyramidal symptoms in orally dosed Wistar rat by bar test; details: in vivo, po
# Rattus norvegicus [15] = assay: Toxicity assessed as induction of cataleptic extrapyramidal symptoms in Wistar rat at 7.5 mg/kg, ip after 7 hrs by wall descending test; format: organism-based; design: dose 7.5 mg/kg, route intraperitoneal; details: in vivo; procedure, shortened: as §2
Structure (SMILES),Activity (Rattus norvegicus [1]),Activity (Rattus norvegicus [2]),Activity (Rattus norvegicus [3]),Activity (Rattus norvegicus [10]),Activity (Rattus norvegicus [11]),further results
Cl.NCCCC(=O)OCCN1CCN(CCCN2c3ccccc3Sc3ccc(Cl)cc32)CC1 [BL-1020],Active,Active,Non-toxic,–,–,Activity (Rattus norvegicus [4]): Active; Activity (Rattus norvegicus [5]): Active; Activity (Rattus norvegicus [6]): Active; Activity (Rattus norvegicus [7]): Active; Activity (Rattus norvegicus [8]): Active; Activity (Rattus norvegicus [9]): Active
OCCN1CCN(CCCN2c3ccccc3Sc3ccc(C(F)(F)F)cc32)CC1 [FLUPHENAZINE],–,–,–,Active,Active,Activity (Rattus norvegicus [12]): Toxic
OCCN1CCN(CCCN2c3ccccc3Sc3ccc(Cl)cc32)CC1 [PERPHENAZINE],Active,Active,Toxic,–,–,Activity (Rattus norvegicus [13]): Active; Activity (Rattus norvegicus [14]): Dose-dependent effect
Cl.NCCCC(=O)OCCN1CCN(CCCN2c3ccccc3Sc3ccc(C(F)(F)F)cc32)CC1,–,–,–,Active,Active,Activity (Rattus norvegicus [15]): Non-toxic
